Values after ≈ are worked out from the molar mass of the structure shown.
Columns and labels:
[1] = biological target: T1, Peroxisome proliferator-activated receptor gamma (Homo sapiens) (UniProt P37231); test: Transactivation of human GAL4-fused PPARgamma LBD expressed in African green monkey COS7 cells co-expressing 5Gal4 pGL3 TK Luc after overnight incubation by luciferase reporter gene assay relative to rosiglitazone; assay type: cell-based
T1 sequence (whole entry): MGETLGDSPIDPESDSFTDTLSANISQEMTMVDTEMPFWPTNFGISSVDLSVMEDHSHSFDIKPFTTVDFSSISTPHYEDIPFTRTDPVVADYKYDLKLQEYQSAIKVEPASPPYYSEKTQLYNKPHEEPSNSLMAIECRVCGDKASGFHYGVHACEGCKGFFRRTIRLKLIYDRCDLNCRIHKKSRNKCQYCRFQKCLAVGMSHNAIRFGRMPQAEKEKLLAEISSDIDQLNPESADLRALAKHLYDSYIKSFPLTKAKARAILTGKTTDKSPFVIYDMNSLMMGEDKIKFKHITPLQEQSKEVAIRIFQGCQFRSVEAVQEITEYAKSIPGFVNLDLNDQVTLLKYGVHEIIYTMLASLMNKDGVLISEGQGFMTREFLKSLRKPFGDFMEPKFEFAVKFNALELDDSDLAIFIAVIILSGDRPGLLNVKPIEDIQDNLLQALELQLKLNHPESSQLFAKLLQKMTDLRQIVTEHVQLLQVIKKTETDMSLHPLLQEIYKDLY
How it was run: (§1)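 Cell-based Gal-4 transactivation assay in COS-7 cells transfected with PPARα, PPARδ or PPARγ ligand-binding domain. EC50 and Emax were derived, with Emax as maximum activation in percent of control. EC50s are means of at least two independent experiments performed in triplicate.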

[2] = Efflux ratio of apparent permeability in human Caco2 cells at 10 uM after 2 hrs by LC-MS/MS analysis; assay type: ADME, cell-based, Caco-2
[3] = biological target: T2, Peroxisome proliferator-activated receptor delta (Homo sapiens, UniProt Q03181); test: Transactivation of human GAL4-fused PPARdelta LBD expressed in African green monkey COS7 cells co-expressing 5Gal4 pGL3 TK Luc after overnight incubation by luciferase reporter gene assay; assay type: cell-based; how it was run: as §1
T2 sequence (Q03181 whole entry): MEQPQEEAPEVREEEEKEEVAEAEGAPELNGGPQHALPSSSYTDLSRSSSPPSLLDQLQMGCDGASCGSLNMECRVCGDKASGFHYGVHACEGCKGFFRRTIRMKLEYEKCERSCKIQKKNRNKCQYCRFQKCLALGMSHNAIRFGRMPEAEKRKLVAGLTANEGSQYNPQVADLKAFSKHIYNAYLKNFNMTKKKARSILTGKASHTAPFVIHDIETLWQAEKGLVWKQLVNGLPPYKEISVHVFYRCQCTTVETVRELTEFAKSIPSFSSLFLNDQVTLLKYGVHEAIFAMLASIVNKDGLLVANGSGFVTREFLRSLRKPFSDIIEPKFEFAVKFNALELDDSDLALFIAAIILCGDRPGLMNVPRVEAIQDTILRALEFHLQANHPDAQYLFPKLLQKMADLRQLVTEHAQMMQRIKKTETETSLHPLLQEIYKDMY

[4] = biological target: T3, Peroxisome proliferator-activated receptor gamma (Homo sapiens, UniProt P37231); test: Transactivation of human GAL4-fused PPARgamma LBD expressed in African green monkey COS7 cells co-expressing 5Gal4 pGL3 TK Luc after overnight incubation by luciferase reporter gene assay; assay type: cell-based; how it was run: as §1
T3 sequence (P37231 whole entry): T1 sequence (whole entry)

[5] = AUC (infinity) in C57Bl6 mouse at 10 mg/kg, po administered as single oral dose; assay type: ADME, organism-based; conditions: in vivo
How it was run: (§2)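 Single oral dose of 10 mg/kg in methyl cellulose vehicle given to C57Bl6 mice. Plasma was sampled over a 24 h period. […]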

[6] = biological target: T4, Peroxisome proliferator-activated receptor alpha (Homo sapiens) (UniProt Q07869); test: Transactivation of human GAL4-fused PPARalpha LBD expressed in African green monkey COS7 cells co-expressing 5Gal4 pGL3 TK Luc after overnight incubation by luciferase reporter gene assay relative to fenofibric acid; assay type: cell-based; how it was run: as §1
T4 sequence (whole entry): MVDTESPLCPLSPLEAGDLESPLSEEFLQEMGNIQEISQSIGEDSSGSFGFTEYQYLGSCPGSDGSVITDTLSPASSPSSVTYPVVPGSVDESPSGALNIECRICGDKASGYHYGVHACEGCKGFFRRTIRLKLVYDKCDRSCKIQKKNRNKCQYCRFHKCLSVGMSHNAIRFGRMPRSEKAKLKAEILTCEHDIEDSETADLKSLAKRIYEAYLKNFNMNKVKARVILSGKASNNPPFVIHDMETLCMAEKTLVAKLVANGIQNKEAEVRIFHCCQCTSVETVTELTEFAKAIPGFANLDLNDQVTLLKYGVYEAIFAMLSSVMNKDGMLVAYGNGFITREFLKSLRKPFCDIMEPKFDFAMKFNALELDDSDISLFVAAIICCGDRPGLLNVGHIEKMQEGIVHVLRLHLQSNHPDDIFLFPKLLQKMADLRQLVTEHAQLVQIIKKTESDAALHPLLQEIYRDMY

[7] = Cmax in C57Bl6 mouse at 10 mg/kg, po administered as single oral dose; assay type: ADME, organism-based; conditions: in vivo; how it was run: as §2
[8] = Aqueous solubility in fasted state simulated intestinal fluid; assay type: physicochemical
[9] = biological target: T5, Peroxisome proliferator-activated receptor delta (Mus musculus) (UniProt P35396); test: Transactivation of PPARdelta in mouse C2C12 cells assessed increase in [14C]oleate beta-oxidation at 30 uM preincubated for 48 hrs followed by [14C]oleate addition during last 2 hrs of incubation period relative to control; assay type: cell-based
T5 sequence (whole entry): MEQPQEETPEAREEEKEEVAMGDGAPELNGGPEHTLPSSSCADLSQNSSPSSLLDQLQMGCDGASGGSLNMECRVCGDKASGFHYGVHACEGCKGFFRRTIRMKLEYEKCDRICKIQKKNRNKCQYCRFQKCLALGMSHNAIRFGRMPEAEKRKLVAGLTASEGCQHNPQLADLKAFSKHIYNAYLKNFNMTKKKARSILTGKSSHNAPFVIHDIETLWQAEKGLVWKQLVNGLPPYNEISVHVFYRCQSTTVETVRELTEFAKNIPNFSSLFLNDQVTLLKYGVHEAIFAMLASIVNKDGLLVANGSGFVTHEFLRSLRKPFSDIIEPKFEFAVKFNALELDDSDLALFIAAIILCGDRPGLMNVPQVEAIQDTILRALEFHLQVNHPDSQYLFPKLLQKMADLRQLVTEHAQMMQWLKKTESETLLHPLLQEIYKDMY
How it was run: (§3)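 Fatty acid beta-oxidation was used as the functional read-out. PPARα activity was tested in human hepatoma HuH7 cells and PPARδ activity in mouse myoblast C2C12 cells, at 1, 3, 10 and 30 µM. Values are % beta-oxidation, mean of at least 2 independent experiments run in triplicate, with single-experiment values flagged.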

[10] = Apparent permeability from basolateral to apical side in human Caco2 cells at 10 uM after 2 hrs by LC-MS/MS analysis; assay type: ADME, cell-based, Caco-2
[11] = biological target: T4, Peroxisome proliferator-activated receptor alpha (Homo sapiens); test: Transactivation of PPARalpha in human HuH7 cells assessed increase in [14C]oleate beta-oxidation at 1 uM preincubated for 48 hrs followed by [14C]oleate addition during last 2 hrs of incubation period relative to control; assay type: cell-based; how it was run: as §3
[12] = Apparent permeability from apical to basolateral side in human Caco2 cells at 10 uM after 2 hrs by LC-MS/MS analysis; assay type: ADME, cell-based, Caco-2

Row | Emax [1] | Ratio ([2]; caco-2, 2 h, 10 µM) | EC50 [3] | EC50 [4] | AUC(0-inf) [5] | Emax [6] | Cmax [7] | solubility [8] | Activity [9] | Papp ([10]; caco-2, 2 h, 10 µM) | Activity [11] | Papp ([12]; caco-2, 2 h, 10 µM) | efflux ratio at 2 h, 10 µM ([2]; Caco-2) | Papp B→A at 2 h, 10 µM ([10]; Caco-2) | Papp A→B at 2 h, 10 µM ([12]; Caco-2) | Structure (SMILES)
1 | 79% | 0.1 | 0.866 µM | 0.206 µM | 29400 ng·h/mL | 106% | 10700 ng/mL | 8.7 µM (≈ 3.78 µg/mL) | 55% | 0.2 ×10⁻⁶ cm/s | 44% | 24 ×10⁻⁶ cm/s |  |  |  | O=C(O)CCCc1cc2cc(Cl)ccc2n1S(=O)(=O)c1ccc2ncsc2c1 [LANIFIBRANOR]
2 | 43% |  | 1.91 µM | 1.56 µM | 37300 ng·h/mL | 101% | 14600 ng/mL | 9 µM (≈ 3.27 µg/mL) | 27% |  | 5% |  | 0.2 | 14.4 ×10⁻⁶ cm/s | 61 ×10⁻⁶ cm/s | O=C(O)CCc1cc2cc(Cl)ccc2n1S(=O)(=O)c1ccccc1

Reference: ChEMBL document CHEMBL4020830, “Design, Synthesis, and Evaluation of a Novel Series of Indole Sulfonamide Peroxisome Proliferator Activated Receptor (PPAR) α/γ/δ Triple Activators: Discovery of Lanifibranor, a New Antifibrotic Clinical Candidate” (J Med Chem, 2018)
